High-throughput results deposited in PubChem BioAssay by several laboratories.
KCC2 mod = KCC2 (human) Cl- transport modulation | Q9H2X9 | KCC2 cells, thallium flux FluoZin-2 fluorescence | 190,000 tested, 2.2% active | AID 1456 | B-score of Tl+ flux slope (higher = more flux/activation; lower = inhibition) at 10 µM;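 active = thallium flux slope and its plate-corrected score both differing from the plate sample mean at a set confidence after two filtering rounds, in either direction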;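 note: slope of fluorescence scaled to starting intensity during 10 to 20 s after thallium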
p97 ATPase inh = inhibitors of human p97 ATPase; inhibition, % at 8 µM; recombinant p97 ATPase, Kinase-Glo ATP luminescence, 3 h; P55072; 220,000 tested, 0.42% active; AID 1481; in the data active = inhibition above about 15%
Mdm2 ligase inh = Mdm2 E3 ligase (human) inhibition. signal enhancement, % at 5 µM. cell-based MDM2 ubiquitination luciferase reporter, 2 h; 0 = plate control, 100 = twice control, blank-subtracted. Q00987. 210,000 tested, 0.11% active. AID 1230;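 active = signal enhancement of 30% or more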;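 note: luminescence tracks abundance of the self-degrading MDM2-luciferase fusion protein; higher signal means inhibition of MDM2 E3 ligase activity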
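Assay system: mammalian cells stably expressing self-ubiquitinating, self-degrading MDM2 E3–luciferase fusion. Quantity: 2000 cells in each well. Medium: DMEM culture medium. Compound dosing: single-point 5 µM. Timing: cell settling 4 h, compound treatment 2 h, both 37 °C. Technique: luciferase luminescence. Read-out basis: percent signal gain over controls, blank-subtracted. Benchmarks: plate controls and plate blanks.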
ROMK mod = human ROMK K+ channel modulation, primary screen. P48048. Tet-inducible ROMK, thallium flux fluorescence; actives lie on both sides. B-score at 10 µM. 130,000 tested, 2% active. AID 1918;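 active = signal ratio slope over the read window, or its plate-corrected B-score, at least 3 SD from the plate mean, either direction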;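 note: B-score of the F/F0 ratio slope over 7 to 12 s after thallium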
PKD1 kinase inh = PKD1 (human) kinase inhibition | 200,000 tested, 0.056% active | AID 797 | PKD1 kinase fluorescence polarization assay | inhibition, % (test concentration not listed) | Q15139; in the data active = inhibition above about 50%
Target sequence (Q15139 whole entry, looked up): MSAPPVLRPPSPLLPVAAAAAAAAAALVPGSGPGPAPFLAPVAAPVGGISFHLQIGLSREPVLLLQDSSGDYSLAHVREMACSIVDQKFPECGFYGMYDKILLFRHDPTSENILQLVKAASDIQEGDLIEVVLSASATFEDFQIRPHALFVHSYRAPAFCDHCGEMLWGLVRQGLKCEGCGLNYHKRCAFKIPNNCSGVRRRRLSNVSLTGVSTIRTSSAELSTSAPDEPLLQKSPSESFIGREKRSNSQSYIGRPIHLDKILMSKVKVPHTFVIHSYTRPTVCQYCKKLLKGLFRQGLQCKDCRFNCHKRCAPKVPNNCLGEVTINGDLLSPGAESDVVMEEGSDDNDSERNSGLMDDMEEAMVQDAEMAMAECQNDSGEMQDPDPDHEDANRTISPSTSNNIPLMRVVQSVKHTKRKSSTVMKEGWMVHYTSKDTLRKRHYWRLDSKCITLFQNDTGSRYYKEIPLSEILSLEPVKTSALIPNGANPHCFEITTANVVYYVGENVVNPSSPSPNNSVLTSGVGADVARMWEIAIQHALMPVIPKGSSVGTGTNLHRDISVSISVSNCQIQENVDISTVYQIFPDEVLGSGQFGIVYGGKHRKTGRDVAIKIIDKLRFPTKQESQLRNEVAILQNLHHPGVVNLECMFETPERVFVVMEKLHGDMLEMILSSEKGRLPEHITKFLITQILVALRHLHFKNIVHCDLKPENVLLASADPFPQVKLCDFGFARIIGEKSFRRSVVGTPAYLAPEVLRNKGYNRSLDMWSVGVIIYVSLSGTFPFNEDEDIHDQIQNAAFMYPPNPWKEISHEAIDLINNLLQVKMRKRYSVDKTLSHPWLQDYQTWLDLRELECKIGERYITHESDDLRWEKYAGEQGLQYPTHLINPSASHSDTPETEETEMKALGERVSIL
Redox H2O2 prof = compounds producing H2O2 with reducing agent – biochemical, NIH compound library profiling, artefact control for MLSCN library redox annotation, primary screen; activation, % at 10 µM; DTT-dependent redox cycling H2O2, phenol red/HRP absorbance; 100% = 100 µM peroxide control, 0% = buffer; 200,000 tested, 0.03% active;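 active = activation of at least 50% relative to the plate's high and low controls in the primary single-dose screen; inactive = activation below 50%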;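 note: compound incubated with DTT at 0.8 mM final as the reducing agent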
KCC2 secondary = confirmation of human KCC2 transport modulators; AID 1713; shares compounds with KCC2 mod; 3,700 tested, 15% active; normalised thallium flux (F/F0 slope) at 10 µM; HEK293-KCC2, thallium flux, FluoZin2 fluorescence; hits give high values;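 active = thallium flux slope above the same plate's solvent-only control mean plus 3 SD; inconclusive = the two replicate wells disagree; inactive = no significant difference from solvent-only control wells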
KCC2 bumet counter = thallium flux despite bumetanide block in KCC2 cells, secondary assay 3. AID 1714. 3,700 tested, 49% active. shares compounds with KCC2 mod. HEK293-KCC2 + bumetanide/ouabain, thallium flux FluoZin2; hits give high values. normalized thallium flux at 10 µM;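 active = thallium entry rate above the same plate's blocked-transporter control wells by more than 3 SD; inconclusive = the two repeat wells disagree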;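 note: raw slope of fluorescence over initial fluorescence between 10 and 20 s after thallium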
KCC2 sec2 = confirmation of human KCC2 transport modulators; shares compounds with KCC2 mod; HEK293-KCC2, thallium flux FluoZin2 fluorescence; actives lie on both sides; F/F0 rise rate, 10–20 s post-thallium; normalized thallium flux at 10 µM; 3,700 tested, 23% active; AID 1715;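 active = thallium flux slope more than 3 SD above or below the plate's solvent-only control mean, mostly below; inconclusive = the two repeat wells disagreed; inactive = no significant shift from solvent-only controls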
HEK293 Tl flux = counter-screen for KCC2 modulators: effect in parental HEK293 cells. shares compounds with KCC2 mod. thallium flux FluoZin2, ouabain; baseline-ratio fluorescence slope, 10–20 s after thallium. thallium flux rate (normalised fluorescence) at 10 µM. 3,700 tested, 46% active. AID 1716;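 active = thallium flux rate significantly above the same plate's solvent-only control wells, beyond their mean plus 3 SD; inconclusive = the two replicate wells gave conflicting results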
KCC2 retest ouab = modulates human KCC2 on retest with ouabain; 3,700 tested, 48% active; raw Tl+ flux slope (below DMSO = inhibition, above = activation) at 10 µM; shares compounds with KCC2 mod; HEK293-KCC2, thallium flux FluoZin2 fluorescence; bidirectional: low = inhibitor, high = activator; AID 1717;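 active = thallium flux slope beyond 3 SD from same-plate DMSO control mean in most replicates, usually higher, sometimes lower; inconclusive = repeat tests gave conflicting results; inactive = no significant difference from controls in most replicates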;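 note: slope of initial-normalized fluorescence between seconds 10 and 20 after thallium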
HEK293 Tl flux2 = parental HEK flux effect, counter-screen 2; shares compounds with KCC2 mod; HEK293 parental, thallium flux FluoZin-2 fluorescence slope; thallium flux slope at 10 µM; 3,700 tested, 33% active;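 active = thallium flux slope above the same plate's solvent-control mean plus 3 SD in both duplicate wells; inconclusive = duplicate wells that disagreed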;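 note: run without ouabain in cells lacking the KCC2 cotransporter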
A number is an active result; n = inactive; u = inconclusive; x = no result given. Rows were chosen to be rich in hits. Some 3.4% of all compounds tested hit in one or more screens of this group.

SMILES	KCC2 mod	p97 ATPase inh	Mdm2 ligase inh	ROMK mod	PKD1 kinase inh	Redox H2O2 prof	KCC2 secondary	KCC2 bumet counter	KCC2 sec2	HEK293 Tl flux	KCC2 retest ouab	HEK293 Tl flux2
O=C(C1=C(Nc2ccccc2)c2ccccc2S(=O)(=O)N1)c1ccccc1	n	n	n	n	n	n	x	x	x	x	x	x
Cc1ccccc1CSCCNS(C)(=O)=O	x	n	n	n	n	n	n	n	n	n	n	n
NC(=O)C1CCN(C(=S)NCCc2ccccc2)CC1	4.6	n	n	n	n	n	n	n	n	n	n	n
Cc1cc(C)n(-c2nc(SCCN(C)C)c3c4c(sc3n2)CCCC4)n1	6.2	n	n	x	n	n	n	0.02	n	0.014	0.025	0.016
S=c1nc(-c2ccccc2)n(Cc2cccnc2)c2c1CCCC2	n	n	n	n	x	x	x	x	x	x	x	x
CCOc1ccc(S(=O)(=O)NCCSCc2ccco2)cc1	x	n	n	n	n	n	n	n	n	n	n	n
CCOc1ccccc1NC(=O)COC(=O)/C=C/c1ccc(OC)c(OC)c1	n	n	n	n	n	n	x	x	x	x	x	x
O=C(N/N=C/c1ccc([N+](=O)[O-])s1)C(O)c1ccccc1 (stereo not given)	n	n	n	n	n	n	x	x	x	x	x	x
Cc1cc(C(F)F)n2ncc(C(=O)NCc3ccccc3C(F)(F)F)c2n1	n	n	n	x	n	n	x	x	x	x	x	x
CN1CCN(C(=O)c2ccc3c(=O)n(Cc4ccc(Cl)cc4)c(=S)[nH]c3c2)CC1	n	n	n	n	n	n	x	x	x	x	x	x
CCOc1ccc2nc(SC3CC(=O)N(c4cccc(OC)c4)C3=O)sc2c1 (stereo not given)	4.7	n	n	n	n	n	0.024	0.015	n	0.0093	0.022	u
CC(=O)Nc1nnc(-c2ccc3c(c2)CCCC3)o1	n	n	n	x	n	n	x	x	x	x	x	x
Cc1cc(C)c(C(=O)CSc2nnc(-c3cccnc3)n2C)c(C)c1	n	n	x	n	n	n	x	x	x	x	x	x
Cc1nc(S(=O)(=O)c2ccc(Cl)cc2)c(NCc2ccccc2)o1	n	n	n	x	n	n	x	x	x	x	x	x
COc1cccc(C(=O)Nc2nnc(-c3cccs3)o2)c1	5.3	n	n	x	n	n	n	0.023	n	0.018	0.029	0.016
CN=c1scc(-c2ccc([N+](=O)[O-])cc2)n1/N=C/c1ccco1	n	n	n	n	n	n	x	x	x	x	x	x
O=C(Cc1csc(Nc2nc(=S)[nH]c3ccccc23)n1)N1CCN(c2cccc(Cl)c2)CC1	25.2	n	n	n	n	n	u	0.0749	n	0.0303	0.0532	0.0137
CC(=O)N1N=C2c3ccccc3CCC2C1c1ccc(F)cc1 (stereo not given)	-3.58	n	n	x	x	x	n	n	n	u	0.0162	n
COc1cccc(C2c3c(oc4ccc(F)cc4c3=O)C(=O)N2CCCN2CCOCC2)c1 (stereo not given)	11.1	n	n	x	n	n	n	0.0107	n	0.0133	u	0.0135
Cc1ccc(NC(=O)C2CCCN(C(=O)c3ccc(Cl)cc3)C2)cc1 (stereo not given)	n	n	n	n	n	n	x	x	x	x	x	x
N#CCCC1CCCC=C1N(Cc1ccccc1)C(=O)C(Cl)Cl (stereo not given)	n	n	n	x	x	x	x	x	x	x	x	x
CNC(=S)N(CCc1cccc(C)c1)Cc1cc2cc(OC)c(OC)cc2[nH]c1=O	n	n	n	x	n	n	x	x	x	x	x	x
CC(C)C(=O)N1CCN(c2ccc(NC(=O)c3cccs3)cc2Cl)CC1	n	n	n	n	n	n	x	x	x	x	x	x
Cc1cccc(NC(=S)NC23CN4CN(CN(C4)C2)C3)c1C	n	n	n	x	n	n	x	x	x	x	x	x
CCOc1ccc2nc(NC(=O)Nc3ccccc3)sc2c1	x	n	n	n	n	n	x	x	x	x	x	x
SMILES	KCC2 mod	p97 ATPase inh	Mdm2 ligase inh	ROMK mod	PKD1 kinase inh	Redox H2O2 prof	KCC2 secondary	KCC2 bumet counter	KCC2 sec2	HEK293 Tl flux	KCC2 retest ouab	HEK293 Tl flux2
N=c1oc2ccccc2cc1-c1nc(-c2ccccc2)cs1	n	n	n	n	n	n	x	x	x	x	x	x
O=C(COC(=O)c1cccnc1Cl)c1ccc2c(c1)OCCO2	x	n	n	n	n	n	x	x	x	x	x	x
CCOC(=O)CC1(c2ccccc2)CCOC(C)(C)C1 (stereo not given)	n	n	n	n	n	n	x	x	x	x	x	x
CCc1ccc(Nc2nnc(SCC(=O)Nc3cccc(S(=O)(=O)NC4=NCCCCC4)c3)s2)cc1	-7.41	n	n	n	n	n	n	0.0078	0.0255	n	0.0113	n
C/C(=N\NC(=S)Nc1ccc(C)c(C)c1)c1ccc(N2CCOCC2)cc1	4.95	n	n	x	n	n	n	0.033	n	0.0147	n	n
O=C(NCc1ccco1)C(c1ccco1)N(CCc1ccccc1)C(=O)Cn1nnc2ccccc21 (stereo not given)	n	n	n	x	n	n	x	x	x	x	x	x
COc1cc2c(cc1OC)CN(C(=S)NC(=O)c1ccccc1)CC2	23	n	n	x	n	n	0.026	0.05	u	0.031	0.033	0.032
COC(=O)[C@H]1C[C@@H]1[C@H](NC(=O)OCc1ccccc1)c1ccccc1	n	n	x	n	n	n	x	x	x	x	x	x
CCc1ccc(CNC(=O)Cn2nc(-c3ccccc3)ccc2=O)cc1	n	n	n	n	n	n	x	x	x	x	x	x
CCOCCCNC(=O)c1ccc(-n2c(=S)[nH]c3ccccc3c2=O)cc1	10	n	n	n	n	n	u	0.015	n	0.0093	u	0.01
CCCCC(=O)NC(=O)NC(c1ccccc1)c1ccccc1	x	n	n	x	x	x	x	x	x	x	x	x
O=[N+]([O-])c1ccc(OCC(O)CNC2CCCC2)cc1 (stereo not given)	n	n	x	x	x	x	x	x	x	x	x	x
CC(=O)N1CCN(c2ccc(NC(=O)/C=C/c3ccccc3)cc2)CC1	n	n	n	n	n	n	x	x	x	x	x	x
O=C(NC(=S)NCCO)c1sc2ccccc2c1Cl	3.71	n	n	n	n	n	n	0.0106	n	0.0153	n	n
Cc1ccc(O)c(C(=O)CC(=O)c2cccc(F)c2)c1	51	n	n	x	n	n	n	0.05	0.059	0.058	0.055	0.053
CC(C#N)Sc1ncnc2sc3c(c12)CCC3 (stereo not given)	4.2	n	n	x	n	n	u	0.032	n	0.017	n	0.013
COc1ccc(CNC(=S)NC(C)CCc2ccccc2)cc1 (stereo not given)	-4.9	n	n	n	n	n	0.0053	u	u	0.0058	0.013	n
